According to ChEMBL document CHEMBL2163332 (J Med Chem, 2012):
The source made the active and inactive calls. No cut-off for these calls is given here.

Experiments:
[1] = target: Delta-type opioid receptor (Mus musculus) (UniProt P32300); assay: Agonist activity at delta opioid receptor in Kunming mouse vas deferens assessed as inhibition of electrically-stimulated muscle contraction in presence of delta opioid receptor antagonist naltrindole; type: functional, tissue-based
[2] = target: T1, Mu-type opioid receptor (Homo sapiens, UniProt P35372); assay: Agonist activity at mu opioid receptor expressed in HEK293 cells assessed as inhibition of forskolin-induced cAMP accumulation after 30 mins by liquid scintillation counter relative to control; type: functional, cell-based
In short: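 MOR-expressing HEK293 cells seeded at 80% confluence the day before, washed with serum-free medium, preincubated 10 min at 37 °C with 1 mM IBMX, then peptide (5 × 10−11 to 5 × 10−5 M) with 50 μM forskolin added for 30 min at 37 °C. Lysis in 0.2 N HCl, neutralisation, cAMP measured by competition with [3H]cAMP for PKA (≥2 h, 4 °C) and charcoal separation; scintillation counting.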

[3] = target: Delta-type opioid receptor (Mus musculus, UniProt P32300); assay: Agonist activity at delta opioid receptor in Kunming mouse vas deferens assessed as inhibition of electrically-stimulated muscle contraction; type: functional, tissue-based
[4] = target: T1, Mu-type opioid receptor; assay: Displacement of [3H]DAMGO from FLAG-tagged mu opioid receptor expressed in HEK293 cells after 60 mins by liquid scintillation counter; type: cell-based
[5] = target: Delta-type opioid receptor (Homo sapiens, UniProt P41143); assay: Displacement of [3H]DPDPE from Myc-tagged delta opioid receptor expressed in HEK293 cells after 60 mins by liquid scintillation counter; type: cell-based
[6] = Selectivity ratio of Ki for Myc-tagged delta opioid receptor to Ki for FLAG-tagged mu opioid receptor
[7] = target: Mu-type opioid receptor (Cavia porcellus, UniProt P97266); assay: Agonist activity at mu opioid receptor in guinea pig ileum assessed as inhibition of electrically-stimulated muscle contraction; type: functional, tissue-based
[8] = target: T1, Mu-type opioid receptor; assay: Agonist activity at mu opioid receptor expressed in HEK293 cells assessed as inhibition of forskolin-induced cAMP accumulation after 30 mins by liquid scintillation counter; type: functional, cell-based
[9] = test system: Mus musculus; assay: Antinociceptive activity in icv dosed Kunming mouse assessed as inhibition of heat-induced tail flick after 5 to 60 mins; type: functional; details: for ED50: central
In short: (§1)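 Male Kunming mice (18−22 g), peptide or saline given icv; tail immersed in 50 ± 0.2 °C water and withdrawal latency recorded; only mice with baseline latency about 3−5 s used. Readings at 5, 10, 15, 20, 30, 40, 50 and 60 min post-injection; 10−15 mice per group. Naloxone 2 mg/kg ip 10 min before icv dosing for antagonism. ED50 with 95% confidence limits by graded dose−response.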

[10] = test system: Mus musculus; assay: Antinociceptive activity in naloxone treated Kunming mouse assessed as inhibition of heat-induced tail flick at 20 nmol/kg, icv after 10 mins post naloxone treatment; type: functional, organism-based; in short: as §1
[11] = target: T1, Mu-type opioid receptor; assay: Agonist activity at human FLAG-tagged mu opioid receptor expressed in HEK293 cells assessed as induction of ERK1/2 phosphorylation at 10 nM after 10 mins by Western blot analysis; type: functional, cell-based
In short: (§2)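 Stable HEK293 line with FLAG-tagged MOR, in 12-well plates and serum-starved 16 h, then exposed to peptide at various concentrations for 10 min at 37 °C. Lysis in RIPA with 10 μM PMSF and phosphatase inhibitors. 20 μg protein run on 10% SDS-PAGE, blotted to PVDF and probed for phospho-ERK1/2 (Thr202/Tyr204) and total ERK1/2 (1:1000), ECL detection; at least three independent experiments.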

[12] = target: T1, Mu-type opioid receptor; assay: Agonist activity at human FLAG-tagged mu opioid receptor expressed in HEK293 cells assessed as induction of ERK1/2 phosphorylation after 10 mins by Western blot analysis; type: functional, cell-based; in short: as §2
[13] = target: T1, Mu-type opioid receptor; assay: Agonist activity at human FLAG-tagged mu opioid receptor expressed in HEK293 cells assessed as induction of ERK1/2 phosphorylation at 1 pM after 10 mins by Western blot analysis; type: functional, cell-based; in short: as §2
[14] = test system: Mus musculus; assay: Antinociceptive activity in Kunming mouse assessed as inhibition of heat-induced tail flick at 0.67 to 20 nmol/kg, icv; type: functional, organism-based; details: TDE = time-dependent effect; in short: as §1
[15] = Half life in mouse brain homogenates; type: ADME, tissue-based; details: brain homogenate
In short: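 Peptide incubated at 37 °C in twice-washed 15% mouse brain membrane homogenate, final protein 2.1 mg/mL in 50 mM Tris, pH 7.4. Aliquots centrifuged 13000g, 15 min, 4 °C, filtered 0.22 μm and analysed by C18 RP-HPLC (acetonitrile/water, 0.05% TFA). Half-life from pseudo-first-order disappearance kinetics; at least three experiments.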

Chain of Mu-type opioid receptor (Cavia porcellus, UniProt P97266) (P97266 whole entry): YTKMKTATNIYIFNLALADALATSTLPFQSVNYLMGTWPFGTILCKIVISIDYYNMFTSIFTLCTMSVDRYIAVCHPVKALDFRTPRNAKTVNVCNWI
Chain of Delta-type opioid receptor (Homo sapiens, UniProt P41143) (P41143 whole entry): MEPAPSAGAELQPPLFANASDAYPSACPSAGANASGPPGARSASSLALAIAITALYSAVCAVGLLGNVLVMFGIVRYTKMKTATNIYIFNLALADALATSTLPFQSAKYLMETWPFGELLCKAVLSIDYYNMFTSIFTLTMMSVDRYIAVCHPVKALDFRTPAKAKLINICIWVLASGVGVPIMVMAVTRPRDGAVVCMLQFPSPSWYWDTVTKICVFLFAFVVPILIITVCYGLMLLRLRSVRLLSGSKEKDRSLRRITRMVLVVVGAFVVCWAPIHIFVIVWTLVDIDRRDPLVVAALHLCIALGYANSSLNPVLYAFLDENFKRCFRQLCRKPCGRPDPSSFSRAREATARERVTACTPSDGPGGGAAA
Chain of Delta-type opioid receptor (Mus musculus) (P32300 whole entry): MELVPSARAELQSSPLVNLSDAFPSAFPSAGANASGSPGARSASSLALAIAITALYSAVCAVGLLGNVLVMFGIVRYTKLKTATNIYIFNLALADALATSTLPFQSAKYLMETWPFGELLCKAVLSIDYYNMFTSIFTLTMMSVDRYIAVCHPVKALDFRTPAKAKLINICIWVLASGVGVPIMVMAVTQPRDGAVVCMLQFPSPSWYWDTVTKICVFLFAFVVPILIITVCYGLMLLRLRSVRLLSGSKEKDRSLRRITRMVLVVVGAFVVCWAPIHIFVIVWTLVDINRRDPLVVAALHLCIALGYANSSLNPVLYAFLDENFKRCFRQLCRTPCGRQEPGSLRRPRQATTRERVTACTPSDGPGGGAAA
Chain of Delta-type opioid receptor (Mus musculus, UniProt P32300) (P32300 whole entry): as above
T1 sequence (P35372 whole entry): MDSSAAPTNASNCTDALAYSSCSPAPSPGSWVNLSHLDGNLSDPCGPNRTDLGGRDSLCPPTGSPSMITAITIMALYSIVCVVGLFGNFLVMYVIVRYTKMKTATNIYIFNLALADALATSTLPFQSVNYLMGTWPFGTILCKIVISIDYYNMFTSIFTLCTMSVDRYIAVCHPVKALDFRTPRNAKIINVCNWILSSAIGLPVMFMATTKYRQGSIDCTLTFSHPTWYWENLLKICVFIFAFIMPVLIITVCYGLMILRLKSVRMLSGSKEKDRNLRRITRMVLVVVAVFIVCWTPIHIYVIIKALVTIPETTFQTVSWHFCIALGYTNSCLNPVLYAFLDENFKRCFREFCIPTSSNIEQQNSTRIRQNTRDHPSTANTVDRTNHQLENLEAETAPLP

SMILES	inhibition [1]	Emax [2] [%]	IC50 [3] [nM]	Ki [4] [nM]	Ki [5] [µM]	Ratio Ki [6]	IC50 [7] [nM]	EC50 [8] [nM]	inhibition [8]	inhibition [9]	inhibition [10]	Activity [11]	Activity [12]	Activity [13]	ED50 [9] [µmol/kg]	inhibition [14]	half-life [15] [min]
NC(=O)[C@H](Cc1ccccc1)NC(=O)[C@H](Cc1ccccc1)NC(=O)[C@@H]1CCCN1C(=O)[C@@H](N)Cc1ccc(O)cc1	inactive	82.8															
C=C(C(N)=O)[C@@H](NC(=O)[C@H](Cc1c[nH]c2ccccc12)NC(=O)[C@@H]1CCCN1C(=O)[C@@H](N)Cc1ccc(O)cc1)c1ccc(Cl)cc1	inactive	85.6	36.7	7.12	10.8	1520	15.3	12	Dose-dependent effect	Dose-dependent effect							
C=C(C(N)=O)[C@@H](NC(=O)[C@H](Cc1c[nH]c2ccccc12)NC(=O)[C@@H]1CCCN1C(=O)[C@@H](N)Cc1ccc(O)cc1)c1ccccc1	inactive	97.9	7.53	0.535	56	105000	6.81	0.16	Dose-dependent effect	Dose-dependent effect	inactive	Active	Dose-dependent effect	Active	0.00233	tde	62.4
NC(=O)[C@H](Cc1ccccc1)NC(=O)[C@H](Cc1c[nH]c2ccccc12)NC(=O)[C@@H]1CCCN1C(=O)[C@@H](N)Cc1ccc(O)cc1	inactive																
C=C(C(N)=O)[C@@H](NC(=O)[C@H](Cc1c[nH]c2ccccc12)NC(=O)[C@@H]1CCCN1C(=O)[C@@H](N)Cc1ccc(O)cc1)c1ccco1	inactive	97.1	15.8	0.221	50	226000	2.92	0.0334	Dose-dependent effect	Dose-dependent effect	inactive	Active	Dose-dependent effect	Active	0.00142	tde	85.9
C=C(C(N)=O)[C@@H](NC(=O)[C@H](Cc1c[nH]c2ccccc12)NC(=O)[C@@H]1CCCN1C(=O)[C@@H](N)Cc1ccc(O)cc1)c1cccc2ccccc12	inactive	71	84.4	26	84.7	3260	33.9	72.3	Dose-dependent effect								
C=C(C(N)=O)[C@@H](NC(=O)[C@H](Cc1c[nH]c2ccccc12)NC(=O)[C@@H]1CCCN1C(=O)[C@@H](N)Cc1ccc(O)cc1)c1ccc2c(c1)OCO2	inactive	83.9	432	7.73	18.7	2420	14.3	10.7	Dose-dependent effect								
C=C(C(N)=O)[C@@H](NC(=O)[C@H](Cc1c[nH]c2ccccc12)NC(=O)[C@@H]1CCCN1C(=O)[C@@H](N)Cc1ccc(O)cc1)c1ccc2ccccc2c1	inactive	67.5	141	27.4	84.9	3100	18.2	70.3	Dose-dependent effect								
C=C(C(N)=O)[C@@H](NC(=O)[C@H](Cc1c[nH]c2ccccc12)NC(=O)[C@@H]1CCCN1C(=O)[C@@H](N)Cc1ccc(O)cc1)c1ccc(OC)cc1	inactive	85.6	299	4.83	10.2	2110	84.2	10.9	Dose-dependent effect								
C=C(C(N)=O)[C@@H](NC(=O)[C@H](Cc1c[nH]c2ccccc12)NC(=O)[C@@H]1CCCN1C(=O)[C@@H](N)Cc1ccc(O)cc1)c1ccc(F)cc1	inactive	81.5	130	13.7	17	1240	31.5	7.35	Dose-dependent effect	Dose-dependent effect							
C=C(C(N)=O)[C@@H](NC(=O)[C@H](Cc1c[nH]c2ccccc12)NC(=O)[C@@H]1CCCN1C(=O)[C@@H](N)Cc1ccc(O)cc1)c1ccccc1Cl	inactive	82.6	365	5.48	14.9	2720	16.6	0.84	Dose-dependent effect								
C=C(C(N)=O)[C@@H](NC(=O)[C@H](Cc1c[nH]c2ccccc12)NC(=O)[C@@H]1CCCN1C(=O)[C@@H](N)Cc1ccc(O)cc1)c1cccc(Cl)c1	inactive	92.5	69.4	3.49	5.82	1670	7.66	0.72	Dose-dependent effect	Dose-dependent effect	inactive				0.00928	tde	89.9
C=C(C(=O)N[C@@H](Cc1ccccc1)C(N)=O)[C@@H](NC(=O)[C@@H]1CCCN1C(=O)[C@@H](N)Cc1ccc(O)cc1)c1ccccc1	inactive	70.8	> 10000	103	59.3	576	20.9	36.5	Dose-dependent effect	Dose-dependent effect							
C=C(C(N)=O)[C@@H](NC(=O)C(=C)[C@@H](NC(=O)[C@@H]1CCCN1C(=O)[C@@H](N)Cc1ccc(O)cc1)c1ccccc1)c1ccccc1	inactive	60.3	166	15.7	11	699	38.1	45.1	Dose-dependent effect	Dose-dependent effect							
C=C(C(N)=O)[C@@H](NC(=O)[C@H](Cc1c[nH]c2ccccc12)NC(=O)[C@@H]1CCCN1C(=O)[C@@H](N)Cc1ccc(O)cc1)c1ccoc1	inactive	98.7	10.2	0.274	50.9	186000	3.94	0.0342	Dose-dependent effect	Dose-dependent effect	inactive	Active	Dose-dependent effect	Active	0.00155	tde	88.3
